CSC inhib: cancer stem cell viability inhibitors, primary screen, luminescence | cancer stem cell-like cells viability | inhibition, % at 7.5 µM | 300,000 tested, 1.1% active; in the data active means inhibition above about 75%; tested in HMLE shEcad cells
Beta cell apopt: inhibitors of cytokine-induced beta cell apoptosis, primary screen, luminescence; INS-1E cytokine-induced death, ATP luminescence, 48 h; percent of positive-control rescue, neutral wells zero; protection from apoptosis, % (test concentration not listed); 300,000 tested, 0.8% active; AID 435005, 2010;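 active means Every replicate reaches about 75%, or at least half do and their mean reaches it too, limit read from the data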;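 further: higher means more ATP so stronger rescue from cytokine killing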
Calb FLC: C. albicans growth inhibition with fluconazole, primary screen, CaCi-2 strain, Alamar Blue fluorescence; growth inhibition, % (concentration not given with the values); C. albicans CaCi-2 (fluconazole-resistant clinical isolate) + fluconazole, 48 h; 300,000 tested, 0.57% active; AID 1979, 2009;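 active means growth inhibition above about 58% in most replicates, limit read from the data, passing the limit was not always enough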;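 further: all wells also contain fluconazole at 8 µg/ml as a sub-toxic cotreatment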
A1 inh: caspase 3/7 activation in MEF A1-2A-BIM cells, primary screen, A1 inhibitor project, cell-based, luminescence, HTS. 330,000 tested, 0.066% active. caspase activation, % (test concentration not listed). Caspase-Glo 3/7 luminescence, 3 h; percent of clofoctol response, vehicle zero;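 active means over half of replicate activation scores above 10%, or exactly half above 10 with the replicate mean above 10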
TAG inh: inhibitors of triacylglycerol accumulation, primary screen, cell-based, uHTS, fluorescence, H9c2; H9c2 cells, Nile Red lipid (TAG) fluorescence; cells loaded with 200 µM oleic acid; inhibition, % at 12.5 µM; 230,000 tested, 0.66% active;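 active means pattern-corrected inhibition of lipid staining of at least 50% with the nuclear-stain viability signal not falling by more than 50%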
T cruzi repl: inhibitors of intracellular T. cruzi growth, primary screen, luminescence, NIH3T3 host cells; T. cruzi beta-gal in NIH3T3, 90 h; inhibition, % (concentration not given with the values); 300,000 tested, 1.4% active;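 active means mean inhibition across valid replicates above about 55%, limit read from the data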;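 further: signal also drops with host cell toxicity which is not excluded here; higher percent means less beta-gal luminescence so fewer parasites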
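compound dosing = single 50 nL compound addition per well in DMSO | material = NIH/3T3 host cells with β-galactosidase reporter T. cruzi | input = 5,000 host fibroblasts per well | timing = ≥90 h infection period, 3 h prior cell attachment | read-out basis = percent inhibition of parasite-derived β-gal signal | detection = GalScreen β-gal luminescence, detergent lysis, 60 min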
Large screens that a line does not name were inactive. Sampled rows, rich in hits. Any-hit rate of the full collection: about 3.1%.

Cc1c(CN2CCC(CO)(Cc3ccccc3)CC2)c2ccccc2n1C	T cruzi repl 57.4
Cc1cc(C)cc(OCC(=O)NNC(=S)NC(=O)C2CC2)c1	Calb FLC 119
C=CC(=O)Nc1ccc(CN2C(=O)N(c3c(Cl)c(OC)cc(OC)c3Cl)Cc3cnc(NCCCCN(CC)CC)nc32)cc1	A1 inh inconclusive, TAG inh 66 (no result: CSC inhib, Calb FLC, T cruzi repl)
COc1ccc(-c2oc3c4c(cc(OC)c3c(=O)c2CC=C(C)C)OC(C)(C)C=C4)c(OC)c1	CSC inhib 101.2, T cruzi repl 65.3 (no result: TAG inh)
Cc1cc2c(c(/C=C/C(=O)c3ccccc3)c1)OC1(C=C2)Oc2ccccc2C(=O)N1C (stereo not given)	CSC inhib 138
CCOc1cc(C(C(=O)NCC2CCCO2)N(C(=O)Cn2nnc3ccccc32)c2ccc(OC)c(OC)c2)ccc1O (stereo not given)	none (no result: CSC inhib, TAG inh)
C(=N\Nc1ncnc2sc3c(c12)CCC3)/c1cccs1	CSC inhib 94.3, Beta cell apopt 95.8 (no result: TAG inh)
c1cc(-c2cc3nc(NC4CCCCC4)ccn3n2)ccc1OCCN1CCOCC1	none (no result: CSC inhib, Beta cell apopt, Calb FLC, A1 inh, T cruzi repl)
C/C(=N/NC(=O)CNC(=O)CCc1ccccc1)c1ccc(Cl)c(Cl)c1	none
Cc1ccc(C(=O)Nc2cccc(C(=O)N/N=C/c3ccc(F)cc3)c2)cc1	none (no result: TAG inh)
COc1ccccc1C(=O)NC(CCSC)C(=O)NCc1ccncc1 (stereo not given)	none (no result: CSC inhib, Calb FLC, T cruzi repl)
Cc1sc2nc(SCCN(C)C)n(-c3ccccc3)c(=O)c2c1-c1ccc(F)cc1	CSC inhib 109.1 (no result: TAG inh)
CCN1C/C(=C/c2cccc([N+](=O)[O-])c2)C(=O)/C(=C/c2cccc([N+](=O)[O-])c2)C1	CSC inhib 84.8, Beta cell apopt 97.9 (no result: Calb FLC, TAG inh, T cruzi repl)
Cc1ccc(NC(=S)NCCSc2ccc(Cl)cc2)cc1	none
CCOC(=O)C1=C(CC)Nc2ccccc2N=C1NC(=O)Nc1ccc(Cl)c(Cl)c1	T cruzi repl 60.9
CC1=C([N+](=O)[O-])C(c2ccccc2)C2=C(N1)c1ccccc1C2=O (stereo not given)	TAG inh 60
Fc1cccc(NC(=S)N2CCn3cccc3C2c2cccnc2)c1 (stereo not given)	T cruzi repl 63
O=C(Nc1cccc(Cl)c1)c1nc[nH]c1C(=O)N1CCN(c2ccccc2)CC1	none (no result: Calb FLC, T cruzi repl)
Cc1onc(-c2ccccc2Cl)c1C(=O)Nc1sc2c(c1C#N)CCC2	Calb FLC 76.7 (no result: TAG inh)
O=C(c1ccc(Br)cc1)c1cc([N+](=O)[O-])ccc1N1CCCCC1	TAG inh 59
CCc1ccc(OCC(=O)NNC(=S)NC(=O)C2CC2)c(Br)c1	Calb FLC 107 (no result: T cruzi repl)
COc1ccc(Br)cc1C(=O)Nc1ccc(Cc2ccncc2)cc1	T cruzi repl 73.4 (no result: TAG inh)
COc1ccccc1C(=O)NCC(=O)OCC(=O)N1CC(C)OC(C)C1 (stereo not given)	none (no result: CSC inhib, Beta cell apopt, Calb FLC, A1 inh, T cruzi repl)
Cc1ccc(NC2=Nc3ccccc3N3C2=Nc2c(c(C)nn2-c2ccccc2)C3c2ccc(O)c(O)c2)cc1 (stereo not given)	TAG inh 110 (no result: CSC inhib, Beta cell apopt, Calb FLC, A1 inh, T cruzi repl)
CCCCOC(=O)Nc1nc2ccc([N+](=O)[O-])cc2s1	none (no result: TAG inh)
O=C(COC(=O)[C@@H]1CCCN1S(=O)(=O)c1ccccc1F)NCc1ccc2c(c1)OCO2	none (no result: CSC inhib, Calb FLC, T cruzi repl)
COCCCNC(=O)C[C@H]1C[C@H](C(=O)N2CCCCC2)[C@@]2(C)c3[nH]c4cc(-c5ccco5)ccc4c3CCN2C1=O	none (no result: CSC inhib, Beta cell apopt, Calb FLC, A1 inh, T cruzi repl)
N#Cc1c(NC(=O)c2nc3ncccn3n2)sc2c1CCCCC2	Calb FLC 95.3 (no result: T cruzi repl)
CCCCCOC(=O)C1=C(C)NC(=O)NC1c1ccc(OC)cc1 (stereo not given)	none
COc1cc2cc(CCCOC(=O)c3cccc(Br)c3)oc(=O)c2cc1OC	none (no result: Calb FLC, TAG inh, T cruzi repl)
COC(=O)c1cc(S(=O)(=O)N2CCN(C(=O)c3ccco3)CC2)cn1C	none (no result: TAG inh)
O=S(=O)(NC1CC1)c1ccc(S(=O)(=O)N(Cc2ccccn2)C2CC2)cc1	none
COc1cc(NC(=O)c2ccc([N+](=O)[O-])o2)ccc1NC(=O)c1ccco1	none (no result: Calb FLC, TAG inh)
O=C(Nc1ccc2c(c1)OCO2)c1cnc(Cl)c(Cl)c1	none (no result: CSC inhib, Beta cell apopt, Calb FLC, A1 inh, T cruzi repl)
O=C(c1cccc(S(=O)(=O)N2CCCC2)c1)N1CCOCC1	none (no result: CSC inhib, Calb FLC, T cruzi repl)
CC(=NNC(=S)N1CC2CCC(CC2)C1)c1cccc(C)n1	TAG inh 53.2 (no result: CSC inhib, Beta cell apopt, Calb FLC, A1 inh, T cruzi repl)
Cc1ccccc1Nc1c(-c2ccc(N3CCOCC3)cc2)nc2ncccn12	none
O=S(=O)(/N=C/c1ccccc1O)c1cccs1	none (no result: CSC inhib, Beta cell apopt, TAG inh)
CCN(CC)c1ccc(NC(=O)COc2ccc(N(C)S(=O)(=O)c3cccs3)cc2)cc1	T cruzi repl 61
CC(/C=C1\SC(=O)N(CC(=O)Nc2cccc(O)c2)C1=O)=C\c1ccccc1	CSC inhib 117
N=c1c2c(-c3ccccc3)c(-c3ccccc3)n(Cc3ccco3)c2ncn1CCCN1CCOCC1	Beta cell apopt inconclusive, T cruzi repl 92
O=[N+]([O-])c1ccccc1/C=N/NC1=NCCN1	none
CN(CC(=O)Nc1ccc(S(=O)(=O)N2CCCC2)cc1)Cc1c(F)cccc1Cl	none
CCn1cc(Cl)c(C(=O)Nc2cccc(CN3CCOCC3)c2)n1	none (no result: T cruzi repl)
COc1ccc(/C=C/c2c(-c3cccc(C)c3)oc3ccc(N4CCOCC4)cc23)cc1	none
COc1cccc(/C=N/NC(=O)CN2CC(c3ccccc3)CC2=O)c1O (stereo not given)	Beta cell apopt 76.6
Cc1coc2cc3oc(=O)c(CCC(=O)N4CCC(C(=O)O)(c5ccccc5)CC4)c(C)c3cc12	none (no result: TAG inh)
COc1cccc2sc(N3CCN(C(=O)c4ccc([N+](=O)[O-])o4)CC3)nc12	none
CCOc1ccc(N/C(SCc2cccc([N+](=O)[O-])c2)=C(/C#N)C(N)=O)cc1	none
CC(=O)c1c(C)[nH]c(C(=O)OCc2ccccc2)c1C	none
CCc1ccc(N=Nc2ccc(O)c3[nH]cnc23)cc1	CSC inhib 82.5 (no result: Calb FLC, T cruzi repl)
CCOc1ccc(N/C(C)=C/C(=O)c2ccc(C)o2)cc1	T cruzi repl 60.2 (no result: TAG inh)
Cc1ccc(C)c(N(CC(=O)N/N=C/c2ccc(-c3ccc([N+](=O)[O-])cc3)o2)S(=O)(=O)c2ccccc2)c1	T cruzi repl 72.4 (no result: TAG inh)
CS(=O)(=O)N1CCN(c2ccc(NC(=O)c3ccc(-c4ccc(Cl)cc4)o3)cc2)CC1	none (no result: TAG inh)
Cc1csc(NC(=O)c2ccc(Cl)cc2[N+](=O)[O-])n1	none
O=C(COC(=O)CNC(=O)c1ccc(Cl)c([N+](=O)[O-])c1)NNC(=O)c1ccccc1F	none (no result: Calb FLC, T cruzi repl)
O=C(O)Cn1cc(/C=C/[N+](=O)[O-])c2ccccc21	none
O=C1CC(c2ccccc2)CC(=NCCO)/C1=C(\O)CCCN1C(=O)c2ccccc2C1=O (stereo not given)	Calb FLC 64
Cc1ccsc1/C=N\NC(=O)c1n[nH]c2c1CCC2	CSC inhib 129.7
CC(=O)Nc1ccc(NC(=O)/C=C/c2ccc3c(c2)OCO3)cc1	none
CCCN(CC#CC(O)(c1ccccc1)c1cccnc1)CCC (stereo not given)	T cruzi repl 65
Cc1ccc(NC(=O)CNC(=O)c2cccc(C)c2)nc1	none (no result: Beta cell apopt)

Screening data: PubChem BioAssay, several laboratories
